# Test results reported in ChEMBL document CHEMBL1148649, “Effect of various pyrimidines possessing the 1-[(2-hydroxy-1-(hydroxymethyl)ethoxy)methyl] moiety, able to mimic natural 2'-deoxyribose, on wild-type and mutant hepatitis B virus replication” (J Med Chem, 2006).
# Experiments:
# Hepatitis B virus [1] = experiment: Antiviral activity against wild type HBV in human hepatoma 2.2.15 cells at 10 ug/mL; format: functional; details: HepG2 2.2.15
# Outline: (§1)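 HBV-transfected human 2.2.15 cells were treated with compounds. Intracellular HBV DNA was quantified by dot blot hybridization. EC50 is the µM concentration that reduces viral DNA to 50% of untreated infected controls. The fixed-dose value is % inhibition at 10 µg/mL against untreated infected controls. Lamivudine and abacavir served as references.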
# Duck hepatitis B virus [2] = experiment: Antiviral activity against duck HBV in primary duck hepatocytes at 10 ug/mL; format: functional; details: Hepatocyte
# Outline: (§2)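 Primary hepatocyte cultures from congenitally DHBV-infected ducks were exposed to compounds. Intracellular viral DNA was measured by dot blot hybridization. EC50 is the µM concentration that cuts viral DNA to 50% of untreated infected controls. The single-point value is % inhibition of viral DNA at 10 µg/mL against untreated infected controls.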
# HepG2 = experiment: Cytotoxicity against human HepG2 cell line; format: functional
# Outline: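 HepG2 cells were exposed to compounds for 3 days and viability was measured. CC50 is the concentration lowering viability by 50% versus untreated control. ">" means 50% was not reached at the highest concentration tested.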
# Vero = experiment: Cytotoxicity against Vero cell line; format: functional; details: Chlorocebus sabaeus
# Outline: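 Vero cell viability was measured by MTT after 3 days of compound exposure. CC50 is the concentration giving 50% loss of viability versus untreated control. ">" marks values where 50% was not reached at the highest concentration tested.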
# Hepatitis B virus [3] = experiment: Antiviral activity against wild type HBV in human hepatoma 2.2.15 cells; format: functional, organism-based; details: HepG2 2.2.15; outline: as §1
# Duck hepatitis B virus [4] = experiment: Antiviral activity against duck HBV in primary duck hepatocytes; format: functional, organism-based; details: Hepatocyte; outline: as §2
# Hepatitis B virus [5] = experiment: Antiviral activity against HBV M204I mutant transfected in B1 cell line; format: functional, organism-based
# Outline: (§3)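 HepG2 human hepatoma cells stably transfected with mutant HBV genome: B1 line carries M204I, D88 line carries L180M/M204V. Culture, compound treatment and read-out are as for 2.2.15 cells. Intracellular viral DNA is measured by dot blot hybridization. EC50 is the concentration (µM) that reduces viral DNA to 50% of untreated infected controls.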
# Hepatitis B virus [6] = experiment: Antiviral activity against HBV L180M/M204V mutant transfected in D88 cell line at 10 ug/mL; format: functional
# Outline: (§4)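 Mutant-HBV-transfected HepG2 lines: B1 carries M204I, D88 carries L180M/M204V. Cells are exposed to compound at 10 µg/mL. Intracellular viral DNA is quantified by dot blot hybridization. Results are given as percent inhibition of viral DNA relative to untreated infected controls.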
# Hepatitis B virus [7] = experiment: Antiviral activity against HBV L180M/M204V mutant transfected in D88 cell line; format: functional, organism-based; outline: as §3
# Hepatitis B virus [8] = experiment: Antiviral activity against HBV M204I mutant transfected in B1 cell line at 10 ug/mL; format: functional; outline: as §4
# Hepatitis C virus = experiment: Antiviral activity against hepatitis C virus; format: functional, organism-based, Hepacivirus hominis
structure (smiles),measurement,setting,value
Nc1ccn(COC(CO)CO)c(=O)n1,inhibition at 10 µg/mL,Hepatitis B virus [1],0%
same,inhibition at 10 µg/mL,Duck hepatitis B virus [2],0%
same,CC50,HepG2,> 465 µM
same,CC50,Vero,> 465 µM
O=c1[nH]c(=O)n(COC(CO)CO)cc1Br,inhibition at 10 µg/mL,Hepatitis B virus [1],40%
same,EC50,Hepatitis B virus [3],> 33.8 µM
same,inhibition at 10 µg/mL,Duck hepatitis B virus [2],48%
same,CC50,HepG2,> 338 µM
same,CC50,Vero,> 338 µM
same,EC50,Duck hepatitis B virus [4],> 33.8 µM
Nc1cn(COC(CO)CO)c(=O)[nH]c1=O,inhibition at 10 µg/mL,Hepatitis B virus [1],30%
same,EC50,Hepatitis B virus [3],> 43.2 µM
same,inhibition at 10 µg/mL,Duck hepatitis B virus [2],37%
same,CC50,HepG2,> 432 µM
same,CC50,Vero,> 432 µM
same,EC50,Duck hepatitis B virus [4],> 43.2 µM
Cc1c(I)c(=O)[nH]c(=O)n1COC(CO)CO [IODMETACYCLUR],inhibition at 10 µg/mL,Hepatitis B virus [1],38%
same,EC50,Hepatitis B virus [3],> 28 µM
same,inhibition at 10 µg/mL,Duck hepatitis B virus [2],44%
same,CC50,HepG2,> 280 µM
same,CC50,Vero,> 280 µM
same,EC50,Duck hepatitis B virus [4],> 28 µM
O=c1[nH]c(=O)n(COC(CO)CO)cc1Cl,inhibition at 10 µg/mL,Hepatitis B virus [1],60%
same,EC50,Hepatitis B virus [5],20 µM
same,EC50,Hepatitis B virus [3],20 µM
same,inhibition at 10 µg/mL,Duck hepatitis B virus [2],69%
same,CC50,HepG2,> 400 µM
same,inhibition at 10 µg/mL,Hepatitis B virus [6],40%
same,CC50,Vero,> 400 µM
same,EC50,Hepatitis B virus [7],> 40 µM
same,inhibition at 10 µg/mL,Hepatitis B virus [8],56%
same,EC50,Duck hepatitis B virus [4],4 µM
Cc1nn(COC(CO)CO)c(=S)[nH]c1=O,inhibition at 10 µg/mL,Hepatitis B virus [1],0%
same,inhibition at 10 µg/mL,Duck hepatitis B virus [2],25%
same,CC50,HepG2,> 404 µM
same,CC50,Vero,> 404 µM
same,EC50,Duck hepatitis B virus [4],> 40.4 µM
COc1nc(=O)n(COC(CO)CO)cc1Br,inhibition at 10 µg/mL,Hepatitis B virus [1],35%
same,EC50,Hepatitis B virus [3],> 32.3 µM
same,inhibition at 10 µg/mL,Duck hepatitis B virus [2],45%
same,CC50,HepG2,> 323 µM
same,CC50,Vero,> 323 µM
same,EC50,Duck hepatitis B virus [4],> 32.3 µM
Cc1nn(COC(CO)CO)c(=O)[nH]c1=O,inhibition at 10 µg/mL,Hepatitis B virus [1],37%
same,EC50,Hepatitis B virus [3],> 43.2 µM
same,inhibition at 10 µg/mL,Duck hepatitis B virus [2],45%
same,CC50,HepG2,> 432 µM
same,CC50,Vero,> 432 µM
same,EC50,Duck hepatitis B virus [4],> 43.2 µM
Nc1nc(=O)n(COC(CO)CO)cc1F,inhibition at 10 µg/mL,Hepatitis B virus [1],0%
same,EC50,Hepatitis C virus,132 µM
same,inhibition at 10 µg/mL,Duck hepatitis B virus [2],20%
same,CC50,HepG2,> 429 µM
same,CC50,Vero,> 429 µM
same,EC50,Duck hepatitis B virus [4],> 42.9 µM
O=c1[nH]c(=O)n(COC(CO)CO)cc1F,inhibition at 10 µg/mL,Hepatitis B virus [1],26%
same,EC50,Hepatitis B virus [3],> 42.7 µM
same,inhibition at 10 µg/mL,Duck hepatitis B virus [2],24%
same,CC50,HepG2,> 427 µM
same,CC50,Vero,> 427 µM
same,EC50,Duck hepatitis B virus [4],> 42.7 µM
O=c1[nH]c(=O)n(COC(CO)CO)cc1CCO,inhibition at 10 µg/mL,Hepatitis B virus [1],28%
same,EC50,Hepatitis B virus [3],> 38.4 µM
same,inhibition at 10 µg/mL,Duck hepatitis B virus [2],25%
same,CC50,HepG2,> 384 µM
same,CC50,Vero,> 384 µM
same,EC50,Duck hepatitis B virus [4],> 38.4 µM
CCc1cn(COC(CO)CO)c(=O)[nH]c1=O,inhibition at 10 µg/mL,Hepatitis B virus [1],30%
same,EC50,Hepatitis B virus [3],> 41 µM
same,inhibition at 10 µg/mL,Duck hepatitis B virus [2],35%
same,CC50,HepG2,> 410 µM
same,CC50,Vero,> 410 µM
same,EC50,Duck hepatitis B virus [4],> 41 µM
Cc1cc(=O)[nH]c(=O)n1COC(CO)CO,inhibition at 10 µg/mL,Hepatitis B virus [1],0%
same,inhibition at 10 µg/mL,Duck hepatitis B virus [2],27%
same,CC50,HepG2,> 434 µM
same,CC50,Vero,> 434 µM
same,EC50,Duck hepatitis B virus [4],> 43.4 µM
O=c1cnn(COC(CO)CO)c(=O)[nH]1,inhibition at 10 µg/mL,Hepatitis B virus [1],32%
same,EC50,Hepatitis B virus [3],> 46 µM
same,inhibition at 10 µg/mL,Duck hepatitis B virus [2],41%
same,CC50,HepG2,> 460 µM
same,CC50,Vero,> 460 µM
same,EC50,Duck hepatitis B virus [4],> 46 µM
Cc1cn(COC(CO)CO)c(=O)[nH]c1=O,inhibition at 10 µg/mL,Hepatitis B virus [1],37%
same,EC50,Hepatitis B virus [3],> 43.4 µM
same,inhibition at 10 µg/mL,Duck hepatitis B virus [2],45%
same,CC50,HepG2,> 434 µM
same,CC50,Vero,> 434 µM
same,EC50,Duck hepatitis B virus [4],> 43.4 µM
Nc1ccn([C@@H]2CS[C@H](CO)O2)c(=O)n1 [LAMIVUDINE],inhibition at 10 µg/mL,Hepatitis B virus [1],88%
same,EC50,Hepatitis B virus [5],> 44 µM
same,inhibition at 10 µg/mL,Duck hepatitis B virus [2],96%
same,inhibition at 10 µg/mL,Hepatitis B virus [6],30%
same,inhibition at 10 µg/mL,Hepatitis B virus [8],45%
O=c1[nH]c(=O)n(COC(CO)CO)cc1[N+](=O)[O-],inhibition at 10 µg/mL,Hepatitis B virus [1],40%
same,EC50,Hepatitis B virus [3],> 38.3 µM
same,inhibition at 10 µg/mL,Duck hepatitis B virus [2],45%
same,CC50,HepG2,> 383 µM
same,CC50,Vero,> 383 µM
same,EC50,Duck hepatitis B virus [4],> 38.3 µM
O=c1[nH]c(=O)n(COC(CO)CO)cc1/C=C/Br,inhibition at 10 µg/mL,Hepatitis B virus [1],53%
same,EC50,Hepatitis B virus [3],30 µM
same,inhibition at 10 µg/mL,Duck hepatitis B virus [2],75%
same,CC50,HepG2,> 311 µM
same,CC50,Vero,> 311 µM
same,EC50,Duck hepatitis B virus [4],3 µM
Nc1nc(NC2CC2)c2ncn([C@H]3C=C[C@@H](CO)C3)c2n1 [ABACAVIR],inhibition at 10 µg/mL,Hepatitis B virus [6],72%
same,inhibition at 10 µg/mL,Hepatitis B virus [8],80%
O=c1[nH]c(=O)n(COC(CO)CO)cc1CO,inhibition at 10 µg/mL,Hepatitis B virus [1],0%
same,inhibition at 10 µg/mL,Duck hepatitis B virus [2],0%
same,CC50,HepG2,> 406 µM
same,CC50,Vero,> 406 µM
O=c1ccn(COC(CO)CO)c(=O)[nH]1,inhibition at 10 µg/mL,Hepatitis B virus [1],0%
same,inhibition at 10 µg/mL,Duck hepatitis B virus [2],0%
same,CC50,HepG2,> 462 µM
same,CC50,Vero,> 462 µM
Cc1c(Br)c(=O)[nH]c(=O)n1COC(CO)CO,inhibition at 10 µg/mL,Hepatitis B virus [1],55%
same,EC50,Hepatitis B virus [5],32.4 µM
same,EC50,Hepatitis B virus [3],32.4 µM
same,inhibition at 10 µg/mL,Duck hepatitis B virus [2],73%
same,CC50,HepG2,> 324 µM
same,inhibition at 10 µg/mL,Hepatitis B virus [6],30%
same,CC50,Vero,> 324 µM
same,EC50,Hepatitis B virus [7],> 32.4 µM
same,inhibition at 10 µg/mL,Hepatitis B virus [8],51%
same,EC50,Duck hepatitis B virus [4],16.2 µM
